Converted amounts (≈) assume the structure as drawn.
How the values were obtained:
[1] = test system: Plasmodium berghei; experiment: Antimalarial activity against Plasmodium berghei str. ANKA infected in Swiss albino mouse assessed as parasitemia at 0.048 mmol/kg/day, po qd […] by microscopic analysis relative to control; format: functional
Method in brief: (§1)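 Four-day suppressive test. Mice were infected iv on day 0 with 0.2 ml of 2 × 10^7 P. berghei ANKA-parasitized erythrocytes from a donor mouse, diluted in saline. From 2 h post-infection they were dosed orally at 0.048 mmol/kg/day for days 0–3, five mice per group. The vehicle was 7% Tween and 3% ethanol in water. On day 4, Giemsa smears were scored over 5 fields of about 100 RBC each. Suppression was calculated relative to the vehicle group, taken as 100%.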

[2] = test system: Plasmodium berghei; experiment: Antimalarial activity against Plasmodium berghei str. ANKA infected in Swiss albino mouse assessed as supression of parasitemia at 0.048 mmol/kg/day, po qd for 3 days by microscopic analysis relative to control; format: functional; method in brief: as §1
[3] = test system: Plasmodium berghei; experiment: Antimalarial activity against Plasmodium berghei str. ANKA infected in Swiss albino mouse assessed as survival at 0.048 mmol/kg/day, po qd for 3 days by microscopic analysis relative to control; format: functional
Method in brief: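 P. berghei ANKA infected mice, 4-day suppressive test. Day 0: 0.2 ml of 2 x 10^7 parasitized erythrocytes given i.v. (donor blood, 20-30% parasitemia, diluted in saline). Oral dosing at 0.048 mmol/kg/day from 2 h post-infection, then days 1-3 at 24 h intervals. Vehicle 7% Tween, 3% ethanol in water. Five mice/group. Survival time recorded per mouse; mean compared with vehicle group.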

[4] = test system: Leishmania aethiopica; experiment: Antileishmanial activity against promastigote stage of Leishmania aethiopica after 24 hrs by alamar blue staining-based […]; format: functional, organism-based
Method in brief: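 L. aethiopica promastigotes, 3 × 10^6 per well, given compounds from DMSO stocks in three-fold dilutions at 10 to 0.04 µg/ml (final DMSO ≤0.1%), in duplicate, at room temperature (21 ± 1 °C). Alamar blue (resazurin) was added after 24 h and absorbance read 48 h later at 540 and 630 nm. Negative control was parasites, medium and DMSO.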

[5] = test system: Leishmania aethiopica; experiment: Antileishmanial activity against amastigote stage of Leishmania aethiopica after 72 hrs by resazurin staining-based fluorescence assay; format: functional, organism-based
Method in brief: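 Axenic L. aethiopica amastigotes (50 µl of 2 × 10^7 cells/ml) exposed to serial dilutions at final 0.04–10 µg/ml for 72 h at 31 °C, humidified, 5% CO₂. Resazurin was added at 68 h and fluorescence read at 72 h (ex 530/em 590 nm). EC50 from sigmoidal dose–response fits, mean ± SD of triplicate experiments run in duplicate. Controls were medium alone and 1% DMSO.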

[6] = test system: Mus musculus; experiment: Toxicity in mouse assessed as change in weight at 25 to 300 mg/kg, po measured for 3 days; format: organism-based; parameters: dose 25-300 mg/kg, route oral; settings: in vivo, 72 h
Method in brief: (§2)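 Male mice (26-32 g), six per group, fasted overnight and weighed. Compounds given orally as suspension in 1% gum acacia at 25, 50, 100, 200 and 300 mg/kg/day; vehicle control at up to 1 ml/100 g. Mortality recorded after 24 h; weight and deaths followed over 3 days post-dosing.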

[7] = test system: Mus musculus; experiment: Toxicity in mouse assessed as death at 25 to 300 mg/kg, po measured for 3 days; format: organism-based; parameters: dose 25-300 mg/kg, route oral; settings: in vivo, 72 h; method in brief: as §2
[8] = Toxicity in po dosed mouse; format: organism-based; settings: in vivo; method in brief: as §2
[9] = test system: Mus musculus; experiment: Toxicity in mouse up to 100 mg/kg administered via parenteral route; format: organism-based; parameters: dose 100 mg/kg; settings: in vivo
Method in brief: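 Groups of six mice received intraperitoneal doses of 10, 25, 50, 75 and 100 mg/kg, with propylene glycol as the vehicle control.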

[10] = test system: Leishmania aethiopica; experiment: Ratio of amphotericin IC50 to compound IC50 for promastigote stage of Leishmania aethiopica; format: functional
[11] = test system: Leishmania aethiopica; experiment: Ratio of miltefosine IC50 to compound IC50 for promastigote stage of Leishmania aethiopica; format: functional
[12] = test system: Plasmodium falciparum; experiment: Antiplasmodial activity against chloroquine-resistant Plasmodium falciparum RKL9 infected in human RBC assessed as effect on schizont maturation after 24 hrs by Geimsa staining-based assay; format: functional, organism-based; settings: RKL9, 24 h
Method in brief: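 P. falciparum RKL9 in continuous culture in human B(+) RBC, parasitemia adjusted to 1-1.5%, RPMI 1640 with 10% AB(+) serum. Two-fold serial dilutions, compounds in ethanol (final ≤0.5%), 24 h at 37 °C, duplicate wells. Schizonts per 100 asexual parasites counted on Giemsa smears; % schizont maturation inhibition = (1 − Nt/Nc) × 100.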

Compound | Activity [1] [%] | Activity [2] [%] | Survival [3] [days] | IC50 [4] [µg/mL] | IC50 [5] [µg/mL] | Activity [6] | Activity [7] | MTD [8] [mg/kg] | Activity [9] | Ratio IC50 [10] | Ratio IC50 [11] | IC50 [12] [nM]
CC(=O)N(C1=NN(C(C)=O)C(c2cn(-c3ccc(Br)cc3)nc2-c2ccc([N+](=O)[O-])cc2)S1)c1ccccc1 (stereo unspecified) | 12 | 86.05 | 16.86 | 0.0142 (≈ 0.0235 µM) | 0.13 (≈ 0.215 µM) | Non-toxic | Non-toxic | 300 | Non-toxic | 3 | 225 | –
O=[N+]([O-])c1ccc(-c2nn(-c3ccc(Br)cc3)cc2C2CC(c3ccccc3)=NN2)cc1 (stereo unspecified) | 4 | 95.35 | 17.6 | 2.12 (≈ 4.35 µM) | 1.11 (≈ 2.27 µM) | Non-toxic | Non-toxic | 300 | Non-toxic | – | – | 42
Cc1ccc(-n2cc(/C=N/NC(=S)Nc3ccccc3)c(-c3ccc([N+](=O)[O-])cc3)n2)cc1 | 5 | 94.19 | 14 | 0.0241 (≈ 0.0528 µM) | 0.23 (≈ 0.504 µM) | Non-toxic | Non-toxic | 300 | Non-toxic | – | – | 37.8
Cc1ccc(-c2nn(-c3ccc(Br)cc3)cc2/C=N/N=C2/SCC(=O)N2c2ccccc2)cc1 | 4 | 95.35 | 16.86 | 0.0341 (≈ 0.0643 µM) | 0.32 (≈ 0.603 µM) | Non-toxic | Non-toxic | 300 | Non-toxic | – | – | 36.4
O=C(/C=C/c1cn(-c2ccc(Br)cc2)nc1-c1ccc([N+](=O)[O-])cc1)c1ccccc1 | 3 | 96.51 | 16.22 | 1.08 (≈ 2.28 µM) | 1.22 (≈ 2.57 µM) | Non-toxic | Non-toxic | 300 | Non-toxic | – | – | 38.8
Cc1ccc(-n2cc(/C=N/N=C3/SCC(=O)N3c3ccccc3)c(-c3ccc([N+](=O)[O-])cc3)n2)cc1 | 3 | 96.51 | 16.62 | 0.0201 (≈ 0.0405 µM) | 0.28 (≈ 0.564 µM) | Non-toxic | Non-toxic | 300 | Non-toxic | – | – | 40.2
